# Results: ChEMBL document CHEMBL1240435, “Synthesis of some 3-substituted amino-4,5-tetramethylene thieno[2,3-d][ 1,2,3]-triazin-4(3H)-ones as potential antimicrobial agents” (2010)
# Tests used:
# [1] = test system: Staphylococcus epidermidis; test: Antibacterial activity against Staphylococcus epidermidis after 24 hrs by tube dilution method; type: functional
# Cryptococcus neoformans [2] = test: Antifungal activity against Cryptococcus neoformans after 48 hrs by tube dilution method; type: functional
# Escherichia coli [3] = test: Antibacterial activity against Escherichia coli after 24 hrs by tube dilution method; type: functional
# Staphylococcus aureus [4] = test: Antibacterial activity against Staphylococcus aureus after 24 hrs by tube dilution method; type: functional
# Aspergillus niger [5] = test: Antifungal activity against Aspergillus niger after 48 hrs by tube dilution method; type: functional
# Candida albicans [6] = test: Antifungal activity against Candida albicans after 48 hrs by tube dilution method; type: functional
# Aspergillus niger [7] = test: Antifungal activity against Aspergillus niger at 50 ug/ml after 48 hrs by agar cup diffusion method; type: functional; conditions: read-out: IZ
# Salmonella typhi [8] = test: Antibacterial activity against Salmonella typhi after 24 hrs by tube dilution method; type: functional, Salmonella enterica subsp. enterica serovar Typhi; conditions: Salmonella enterica
# Candida albicans [9] = test: Antifungal activity against Candida albicans at 50 ug/ml after 48 hrs by agar cup diffusion method; type: functional; conditions: read-out: IZ
# Staphylococcus aureus [10] = test: Antibacterial activity against Staphylococcus aureus at 50 ug/ml after 24 hrs by agar cup diffusion method; type: functional; conditions: read-out: IZ
# Outline: (§1)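 Compounds dissolved in DMF. A fresh bacterial subculture in isotonic NaCl was mixed into sterile assay medium at 40–45 °C and poured into Petri dishes. Test solution went into marked wells. Plates stood 5 min, were covered for 1 h, then incubated at 37 °C for 24 h. Inhibition zones were measured as the average of three readings.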
# Escherichia coli [11] = test: Antibacterial activity against Escherichia coli at 50 ug/ml after 24 hrs by agar cup diffusion method; type: functional; conditions: read-out: IZ; outline: as §1
# Salmonella typhi [12] = test: Antibacterial activity against Salmonella typhi at 50 ug/ml after 24 hrs by agar cup diffusion method; type: functional, Salmonella enterica subsp. enterica serovar Typhi; conditions: Salmonella enterica, read-out: IZ
# Outline: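 Agar cup diffusion against an ATCC or IMTECH standard strain. The test compound is dissolved in DMF. A fresh bacterial subculture in isotonic NaCl is mixed into sterile medium at 40–45 °C and poured into plates. Solution is added to marked wells, left 5 min, then covered 1 h. Plates are incubated at 37 °C for 24 h. The inhibition zone is the mean of three readings, with ampicillin as reference.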
# [13] = test system: Staphylococcus epidermidis; test: Antibacterial activity against Staphylococcus epidermidis at 50 ug/ml after 24 hrs by agar cup diffusion method; type: functional; conditions: read-out: IZ; outline: as §1
# Cryptococcus neoformans [14] = test: Antifungal activity against Cryptococcus neoformans at 50 ug/ml after 48 hrs by agar cup diffusion method; type: functional; conditions: read-out: IZ
Compound,MIC [1],MIC (Cryptococcus neoformans [2]),MIC (Escherichia coli [3]),MIC (Staphylococcus aureus [4]),MIC (Aspergillus niger [5]),MIC (Candida albicans [6]),zone of inhibition at 50 µg/mL (Aspergillus niger [7]),MIC (Salmonella typhi [8]),zone of inhibition at 50 µg/mL (Candida albicans [9]),zone of inhibition at 50 µg/mL (Staphylococcus aureus [10]),zone of inhibition at 50 µg/mL (Escherichia coli [11]),zone of inhibition at 50 µg/mL (Salmonella typhi [12]),zone of inhibition at 50 µg/mL [13],zone of inhibition at 50 µg/mL (Cryptococcus neoformans [14])
O=c1[nH]nnc2sc3c(c12)CCCC3,37.5 µg/mL,125 µg/mL,50 µg/mL,37.5 µg/mL,37.5 µg/mL,50 µg/mL,4 mm,37.5 µg/mL,3 mm,,,,,
Cn1nnc2sc3c(c2c1=O)CCCC3,37.5 µg/mL,125 µg/mL,50 µg/mL,37.5 µg/mL,37.5 µg/mL,50 µg/mL,6 mm,37.5 µg/mL,4 mm,16 mm,12 mm,14 mm,18 mm,
CCn1nnc2sc3c(c2c1=O)CCCC3,37.5 µg/mL,125 µg/mL,50 µg/mL,37.5 µg/mL,37.5 µg/mL,50 µg/mL,6 mm,37.5 µg/mL,5 mm,18 mm,16 mm,16 mm,16 mm,
O=c1c2c3c(sc2nnn1-c1ccccc1)CCCC3,25 µg/mL,125 µg/mL,37.5 µg/mL,25 µg/mL,37.5 µg/mL,50 µg/mL,6 mm,37.5 µg/mL,4 mm,20 mm,12 mm,12 mm,17 mm,
Cc1ccccc1-n1nnc2sc3c(c2c1=O)CCCC3,25 µg/mL,75 µg/mL,37.5 µg/mL,25 µg/mL,25 µg/mL,37.5 µg/mL,6 mm,25 µg/mL,4 mm,20 mm,14 mm,12 mm,18 mm,
Cc1cccc(-n2nnc3sc4c(c3c2=O)CCCC4)c1,25 µg/mL,75 µg/mL,37.5 µg/mL,25 µg/mL,25 µg/mL,37.5 µg/mL,8 mm,25 µg/mL,4 mm,24 mm,14 mm,14 mm,20 mm,6 mm
Cc1ccc(-n2nnc3sc4c(c3c2=O)CCCC4)cc1,25 µg/mL,75 µg/mL,37.5 µg/mL,25 µg/mL,25 µg/mL,37.5 µg/mL,8 mm,25 µg/mL,5 mm,28 mm,20 mm,18 mm,28 mm,5 mm
O=c1c2c3c(sc2nnn1-c1ccc(F)cc1)CCCC3,6.75 µg/mL,75 µg/mL,12.5 µg/mL,6.75 µg/mL,12.5 µg/mL,37.5 µg/mL,10 mm,12.5 µg/mL,8 mm,32 mm,26 mm,24 mm,32 mm,8 mm
O=c1c2c3c(sc2nnn1-c1ccccc1Cl)CCCC3,12.5 µg/mL,50 µg/mL,25 µg/mL,12.5 µg/mL,12.5 µg/mL,25 µg/mL,14 mm,12.5 µg/mL,8 mm,30 mm,24 mm,20 mm,30 mm,9 mm
O=c1c2c3c(sc2nnn1-c1cccc(Cl)c1)CCCC3,12.5 µg/mL,50 µg/mL,25 µg/mL,12.5 µg/mL,12.5 µg/mL,25 µg/mL,13 mm,12.5 µg/mL,8 mm,32 mm,26 mm,24 mm,30 mm,8 mm
O=c1c2c3c(sc2nnn1-c1ccc(Cl)cc1)CCCC3,12.5 µg/mL,37.5 µg/mL,25 µg/mL,12.5 µg/mL,12.5 µg/mL,25 µg/mL,16 mm,12.5 µg/mL,10 mm,34 mm,26 mm,26 mm,32 mm,10 mm
O=c1c2c3c(sc2nnn1-c1ccc(F)c(Cl)c1)CCCC3,12.5 µg/mL,50 µg/mL,25 µg/mL,12.5 µg/mL,25 µg/mL,37.5 µg/mL,10 mm,12.5 µg/mL,7 mm,26 mm,24 mm,20 mm,24 mm,8 mm
CC1(C)S[C@@H]2[C@H](NC(=O)[C@H](N)c3ccccc3)C(=O)N2[C@H]1C(=O)O [AMPICILLIN],1.56 µg/mL,,4 µg/mL,0.5 µg/mL,,,,6.25 µg/mL,,40 mm,28 mm,26 mm,36 mm,
Clc1ccc(COC(Cn2ccnc2)c2ccc(Cl)cc2Cl)c(Cl)c1.O=[N+]([O-])O (stereo not drawn) [MICONAZOLE NITRATE],,20 µg/mL,,,10 µg/mL,12.5 µg/mL,16 mm,,12 mm,,,,,14 mm
